Tests used:
SK-BR-3 [1] = test: Cell cycle arrest in human SK-BR-3 cells assessed as accumulation at Sub-G1 phase at 5 uM after 3 hrs using propidium iodide staining by FACS analysis; type: functional
MCF7 = test: Growth inhibition of human MCF7 cells after 48 hrs by SRB assay; type: functional
SK-BR-3 [2] = test: Cell cycle arrest in human SK-BR-3 cells assessed as accumulation at Sub-G1 phase at 0.50 uM after 6 hrs using propidium iodide staining by FACS analysis; type: functional
SK-BR-3 [3] = test: Cell cycle arrest in human SK-BR-3 cells assessed as accumulation at Sub-G1 phase at 0.25 uM after 6 hrs using propidium iodide staining by FACS analysis; type: functional
SK-BR-3 [4] = test: Cell cycle arrest in human SK-BR-3 cells assessed as accumulation at Sub-G1 phase at 0.10 uM after 24 hrs using propidium iodide staining by FACS analysis; type: functional
CCRF-CEM = test: Growth inhibition of human CCRF-CEM cells after 48 hrs by SRB assay; type: functional
SK-BR-3 [5] = test: Cell cycle arrest in human SK-BR-3 cells assessed as accumulation at G1 phase at 0.50 uM after 12 hrs using propidium iodide staining by FACS analysis; type: functional
Outline: (§1)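 SKBR-3 cells in RPMI1640 with 10% heat-inactivated FBS at 37 °C and 5% CO₂ were treated for the stated times. Cells were fixed overnight in 70% EtOH at −20 °C, then stained with propidium iodide buffer (38 mM sodium citrate pH 7.5, 69 µM PI, 120 µg/mL RNase A) for 15 min at room temperature in the dark. Up to 1×10⁴ gated cells were analyzed by flow cytometry, giving percent distribution per phase.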

SK-BR-3 [6] = test: Cell cycle arrest in human SK-BR-3 cells assessed as accumulation at G1 phase at 0.50 uM after 24 hrs using propidium iodide staining by FACS analysis; type: functional; outline: as §1
SK-BR-3 [7] = test: Cell cycle arrest in human SK-BR-3 cells assessed as accumulation at G2/M phase at 0.50 uM after 6 hrs using propidium iodide staining by FACS analysis; type: functional; outline: as §1
SK-BR-3 [8] = test: Cell cycle arrest in human SK-BR-3 cells assessed as accumulation at S phase at 5 uM after 6 hrs using propidium iodide staining by FACS analysis; type: functional
NCI-H226 = test: Growth inhibition of human NCI-H226 cells after 48 hrs by SRB assay; type: functional
SK-BR-3 [9] = test: Cell cycle arrest in human SK-BR-3 cells assessed as accumulation at G2/M phase at 0.50 uM after 3 hrs using propidium iodide staining by FACS analysis; type: functional; outline: as §1
SK-BR-3 [10] = test: Cell cycle arrest in human SK-BR-3 cells assessed as accumulation at G1 phase at 0.10 uM after 3 hrs using propidium iodide staining by FACS analysis; type: functional; outline: as §1
SK-BR-3 [11] = test: Cell cycle arrest in human SK-BR-3 cells assessed as accumulation at S phase at 0.10 uM after 6 hrs using propidium iodide staining by FACS analysis; type: functional; outline: as §1
MDA-MB-468 = test: Growth inhibition of human MDA-MB-468 cells after 48 hrs by SRB assay; type: functional
SK-BR-3 [12] = test: Cell cycle arrest in human SK-BR-3 cells assessed as accumulation at G1 phase at 0.50 uM after 6 hrs using propidium iodide staining by FACS analysis; type: functional; outline: as §1
[13] = (§2) Growth inhibition of human Hs 578T cells after 48 hrs by SRB assay; type: functional
Hs-578T = test: as §2; type: functional
SK-BR-3 [14] = test: Cell cycle arrest in human SK-BR-3 cells assessed as accumulation at G1 phase at 0.25 uM after 18 hrs using propidium iodide staining by FACS analysis; type: functional; outline: as §1
SW-620 = test: Growth inhibition of human SW620 cells after 48 hrs by SRB assay; type: functional
[15] = Tmax in Sprague-Dawley rat plasma at 20 mg/kg, ip; type: ADME, organism-based; set-up: dose 20 mg/kg, route intraperitoneal
Outline: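 Male Sprague–Dawley rats (300–350 g, n=3), fasted overnight with water allowed. Single 20 mg/kg i.p. dose in PBS with 0.1% Tween80 and 20% DMSO. Blood taken from saphenous and femoral veins into heparinized tubes at 0, 0.25, 0.5, 1, 2, 4, 8 and 24 h. Plasma quantified by LC-MS/MS (MRM, 483.3→404.3) after tert-butyl methyl ether/hexane extraction. Parameters derived non-compartmentally.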

UACC-257 = test: Growth inhibition of human UACC257 cells after 48 hrs by SRB assay; type: functional
SK-BR-3 [16] = test: Cell cycle arrest in human SK-BR-3 cells assessed as accumulation at G2/M phase at 0.50 uM after 24 hrs using propidium iodide staining by FACS analysis; type: functional; outline: as §1
SK-BR-3 [17] = test: Cell cycle arrest in human SK-BR-3 cells assessed as accumulation at G2/M phase at 0.25 uM after 3 hrs using propidium iodide staining by FACS analysis; type: functional; outline: as §1
NCI-H460 = test: Growth inhibition of human NCI-H460 cells after 48 hrs by SRB assay; type: functional
SK-BR-3 [18] = test: Cell cycle arrest in human SK-BR-3 cells assessed as accumulation at S phase at 0.50 uM after 18 hrs using propidium iodide staining by FACS analysis; type: functional
SK-BR-3 [19] = test: Cell cycle arrest in human SK-BR-3 cells assessed as accumulation at Sub-G1 phase at 0.50 uM after 24 hrs using propidium iodide staining by FACS analysis; type: functional
OVCAR-4 = test: Growth inhibition of human OVCAR4 cells after 48 hrs by SRB assay; type: functional
HCT-116 = test: Growth inhibition of human HCT116 cells after 48 hrs by SRB assay; type: functional
SK-BR-3 [20] = test: Cell cycle arrest in human SK-BR-3 cells assessed as accumulation at G1 phase at 5 uM after 3 hrs using propidium iodide staining by FACS analysis; type: functional; outline: as §1
SK-BR-3 [21] = test: Cell cycle arrest in human SK-BR-3 cells assessed as accumulation at G2/M phase at 5 uM after 3 hrs using propidium iodide staining by FACS analysis; type: functional; outline: as §1
SK-BR-3 [22] = test: Cell cycle arrest in human SK-BR-3 cells assessed as accumulation at Sub-G1 phase at 5 uM after 18 hrs using propidium iodide staining by FACS analysis; type: functional
SK-BR-3 [23] = test: Cell cycle arrest in human SK-BR-3 cells assessed as accumulation at G2/M phase at 0.10 uM after 18 hrs using propidium iodide staining by FACS analysis; type: functional; outline: as §1
SK-BR-3 [24] = test: Cell cycle arrest in human SK-BR-3 cells assessed as accumulation at Sub-G1 phase at 0.50 uM after 3 hrs using propidium iodide staining by FACS analysis; type: functional
[25] = read-out: LC50 (the source's name)

Question: With `Cc1ccc(C)c(COc2cc(NC(=O)c3ccc4c(c3)OCO4)ccc2N(C)S(C)(=O)=O)c1` as the compound, how does the Activity (SK-BR-3 [1]) read?
Answer: 2.81%

Question: And the “growth inhibition (GI)” value (MCF7)?
Answer: Dose-dependent effect

Question: And the TGI (MCF7; MCF7, 48 h)?
Answer: > 100 µM

Question: What about the CC50 (MCF7; MCF7, 48 h, read-out: LC50 (the source's name)) of the same compound?
Answer: > 100 µM

Question: What about the Activity (SK-BR-3 [2]) of the same compound?
Answer: 4.03%

Question: What about the Activity (SK-BR-3 [3]) of the same compound?
Answer: 3.49%

Question: And the Activity (SK-BR-3 [4])?
Answer: 11.78%

Question: And the GI50 (CCRF-CEM)?
Answer: 0.0485 µM

Question: What about the TGI (CCRF-CEM) of the same compound?
Answer: > 100 µM

Question: And the “growth inhibition (GI)” value (CCRF-CEM)?
Answer: Dose-dependent effect

Question: What about the CC50 (CCRF-CEM; [25]) of the same compound?
Answer: > 100 µM

Question: And the Activity (SK-BR-3 [5])?
Answer: 63.15%

Question: And the Activity (SK-BR-3 [6])?
Answer: 31.77%

Question: What about the Activity (SK-BR-3 [7]) of the same compound?
Answer: 13.9%

Question: What about the Activity (SK-BR-3 [8]) of the same compound?
Answer: 14.61%

Question: And the “growth inhibition (GI)” value (NCI-H226)?
Answer: Dose-dependent effect

Question: And the GI50 (NCI-H226; NCI-H226, 48 h)?
Answer: 0.686 µM

Question: And the TGI (NCI-H226; NCI-H226, 48 h)?
Answer: > 100 µM

Question: What about the CC50 (NCI-H226; NCI-H226, 48 h, read-out: LC50 (the source's name)) of the same compound?
Answer: > 100 µM

Question: And the Activity (SK-BR-3 [9])?
Answer: 11.54%

Question: And the Activity (SK-BR-3 [10])?
Answer: 70.84%

Question: And the Activity (SK-BR-3 [11])?
Answer: 15.84%

Question: What about the “growth inhibition (GI)” value (MDA-MB-468) of the same compound?
Answer: Dose-dependent effect

Question: And the GI50 (MDA-MB-468; MDA-MB-468, 48 h)?
Answer: 0.155 µM

Question: What about the TGI (MDA-MB-468; MDA-MB-468, 48 h) of the same compound?
Answer: 0.401 µM

Question: What about the Activity (SK-BR-3 [12]) of the same compound?
Answer: 67.1%

Question: And the GI50 [13]?
Answer: 0.087 µM

Question: And the CC50 [13, 25]?
Answer: > 100 µM

Question: And the “growth inhibition (GI)” value (Hs-578T)?
Answer: Dose-dependent effect

Question: And the Activity (SK-BR-3 [14])?
Answer: 73.42%

Question: And the “growth inhibition (GI)” value (SW-620)?
Answer: Dose-dependent effect

Question: And the GI50 (SW-620; SW-620, 48 h)?
Answer: 0.112 µM

Question: And the TGI (SW-620; SW-620, 48 h)?
Answer: > 100 µM

Question: And the CC50 (SW-620; SW-620, 48 h, read-out: LC50 (the source's name))?
Answer: > 100 µM

Question: What about the Tmax [15] of the same compound?
Answer: 2 h

Question: And the “growth inhibition (GI)” value (UACC-257)?
Answer: Dose-dependent effect

Question: And the GI50 (UACC-257; UACC-257, 48 h)?
Answer: 0.144 µM

Question: And the TGI (UACC-257; UACC-257, 48 h)?
Answer: > 100 µM

Question: And the CC50 (UACC-257; UACC-257, 48 h, read-out: LC50 (the source's name))?
Answer: > 100 µM

Question: And the Activity (SK-BR-3 [16])?
Answer: 28.14%

Question: And the Activity (SK-BR-3 [17])?
Answer: 10.77%

Question: And the “growth inhibition (GI)” value (NCI-H460)?
Answer: Dose-dependent effect

Question: What about the GI50 (NCI-H460; NCI-H460, 48 h) of the same compound?
Answer: 0.184 µM

Question: And the TGI (NCI-H460; NCI-H460, 48 h)?
Answer: 0.744 µM

Question: What about the CC50 (NCI-H460; NCI-H460, 48 h, read-out: LC50 (the source's name)) of the same compound?
Answer: > 100 µM

Question: What about the Activity (SK-BR-3 [18]) of the same compound?
Answer: 7.28%

Question: And the Activity (SK-BR-3 [19])?
Answer: 27.94%

Question: And the “growth inhibition (GI)” value (OVCAR-4)?
Answer: Dose-dependent effect

Question: And the TGI (OVCAR-4; OVCAR-4, 48 h)?
Answer: > 100 µM

Question: What about the CC50 (OVCAR-4; OVCAR-4, 48 h, read-out: LC50 (the source's name)) of the same compound?
Answer: > 100 µM

Question: What about the “growth inhibition (GI)” value (HCT-116) of the same compound?
Answer: Dose-dependent effect

Question: And the TGI (HCT-116; HCT-116, 48 h)?
Answer: 1.02 µM

Question: What about the CC50 (HCT-116; HCT-116, 48 h, read-out: LC50 (the source's name)) of the same compound?
Answer: > 100 µM

Question: What about the Activity (SK-BR-3 [20]) of the same compound?
Answer: 69.09%

Question: And the Activity (SK-BR-3 [21])?
Answer: 11.57%

Question: What about the Activity (SK-BR-3 [22]) of the same compound?
Answer: 8.31%

Question: And the Activity (SK-BR-3 [23])?
Answer: 9.71%

Question: What about the Activity (SK-BR-3 [24]) of the same compound?
Answer: 3.43%
